Laboratory results taken from ChEMBL document CHEMBL4304739, “Discovery of 3-(Indol-5-yl)-indazole Derivatives as Novel Myeloid Differentiation Protein 2/Toll-like Receptor 4 Antagonists for Treatment of Acute Lung Injury” (J Med Chem, 2019).
Active and inactive are the calls of the source. No cut-off for these calls is given here.

Legend:
[1] = test system: Tyrosine-protein kinase ABL1 (Homo sapiens), P00519 [E255K]; experiment: Inhibition of human phosphorylated ABL1 E255K mutant (S229 to K512 residues) expressed in mammalian expression system at 1 uM by Kinomescan method
In short: (§1)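 KINOMEscan competition binding screen at 1 μM compound. Results reported as % of control = (test − positive control)/(DMSO negative control − positive control) × 100, where lower values mean stronger hits.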

[2] = target: 3-phosphoinositide-dependent protein kinase 1 (Homo sapiens) (UniProt O15530); experiment: Inhibition of wild-type human full length PDPK1 (M1 to Q556 residues) expressed in bacterial expression system at 1 uM by Kinomescan method; in short: as §1
[3] = target: Tyrosine-protein kinase BTK (Homo sapiens) (UniProt Q06187); experiment: Inhibition of wild-type human full length BTK (M1 to S659 residues) expressed in mammalian expression system at 1 uM by Kinomescan method; in short: as §1
[4] = species on record: Homo sapiens; experiment: Inhibition of EGFP-fused NFkappaB (unknown origin) stably expressed in mouse RAW 264.7 cells assessed as reduction in LPS-induced transcriptional activation at 10 uM measured after 3 hrs by flow cytometric analysis; format: cell-based
In short: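 RAW264.7 cells stably carrying an NF-κB response element–EGFP reporter (lentiviral, puromycin-selected). Cells treated with 500 ng/mL LPS for 1 h, then vehicle or compound (10 μM) for 3 h. EGFP signal measured by flow cytometry.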

[5] = target: TGF-beta receptor type-1 (Homo sapiens) (UniProt P36897); experiment: Inhibition of wild-type human partial length TGFBR1 (D179 to M503 residues) expressed in bacterial expression system at 1 uM by Kinomescan method
In short: (§2)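 Single-concentration screen at 1 μM on the KINOMEscan panel (98 kinases), run by the platform provider. Results are given as percent of control: % Ctrl = [(test signal − positive control signal)/(negative control signal − positive control signal)] × 100. DMSO serves as negative control (100% Ctrl) and a control compound as positive control (0% Ctrl). Lower values mean stronger binding hits.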

[6] = target: Ephrin type-A receptor 2 (Homo sapiens) (UniProt P29317); experiment: Inhibition of wild-type human partial length EPHA2 (T593 to V891 residues) expressed in bacterial expression system at 1 uM by Kinomescan method
In short: (§3)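 Binding-competition screen on the KINOMEscan platform, run by the provider, with the test compound at 1 μM. Readout is percent of control: (test signal − positive control signal)/(negative control signal − positive control signal) × 100. The DMSO negative control is set as 100% Ctrl and a control compound as 0% Ctrl. Lower values mean stronger hits.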

[7] = test system: Tyrosine-protein kinase ABL1 (Homo sapiens), P00519 [T315I]; experiment: Inhibition of human phosphorylated ABL1 T315I mutant (S229 to K512 residues) expressed in mammalian expression system at 1 uM by Kinomescan method; in short: as §1
[8] = target: Tyrosine-protein kinase ZAP-70 (Homo sapiens) (UniProt P43403); experiment: Inhibition of wild-type human partial length ZAP70 (D20 to G299 residues) expressed in mammalian expression system at 1 uM by Kinomescan method; in short: as §2
[9] = target: Protein kinase C epsilon type (Homo sapiens) (UniProt Q02156); experiment: Inhibition of wild-type human partial length PRKCE (A378 to P737 residues) expressed in mammalian expression system at 1 uM by Kinomescan method; in short: as §3
[10] = target: High affinity nerve growth factor receptor (Homo sapiens) (UniProt P04629); experiment: Inhibition of wild-type human partial length TRKA (G475 to G790 residues) expressed in mammalian expression system at 1 uM by Kinomescan method; in short: as §2
[11] = target: Platelet-derived growth factor receptor beta (Homo sapiens) (UniProt P09619); experiment: Inhibition of wild-type human partial length PDGFRB (V582 to Y1009 residues) expressed in bacterial expression system at 1 uM by Kinomescan method; in short: as §3
[12] = target: Cyclin-dependent kinase 2 (Homo sapiens) (UniProt P24941); experiment: Inhibition of wild-type human full length CDK2 (M1 to L298 residues) expressed in bacterial expression system at 1 uM by Kinomescan method; in short: as §1
[13] = target: Toll-like receptor 4 (Homo sapiens, UniProt O00206); experiment: Inhibition of HA-tagged/FLAG-tagged TLR4 (unknown origin) homodimerization expressed in HEK293T cells by co-immunoprecipitation method; format: cell-based
In short: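 HEK293T cells co-transfected with HA- and Flag-tagged TLR4 plasmids. Compound at various concentrations or vehicle added 6 h after transfection. Lysates immunoprecipitated with protein A/G agarose and detected by immunoblot with anti-HA and anti-Flag antibodies.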

[14] = target: Angiopoietin-1 receptor (Homo sapiens) (UniProt Q02763); experiment: Inhibition of wild-type human partial length TIE2 (N804 to T1112 residues) expressed in bacterial expression system at 1 uM by Kinomescan method; in short: as §2
[15] = target: Mitogen-activated protein kinase 11 (Homo sapiens) (UniProt Q15759); experiment: Inhibition of wild-type human full length p38-beta (M1 to Q364 residues) expressed in bacterial expression system at 1 uM by Kinomescan method; in short: as §1
[16] = target: Phosphatidylinositol 4,5-bisphosphate 3-kinase catalytic subunit gamma isoform (Homo sapiens) (UniProt P48736); experiment: Inhibition of wild-type human partial length PIK3CG (S144 to A1102 residues) expressed in mammalian expression system at 1 uM by Kinomescan method; in short: as §3
[17] = target: Serine/threonine-protein kinase DCLK1 (Homo sapiens) (UniProt O15075); experiment: Inhibition of wild-type human partial length DCAMKL1 (L270 to A662 residues) expressed in mammalian expression system at 1 uM by Kinomescan method; in short: as §3
[18] = target: Fibroblast growth factor receptor 3 (Homo sapiens) (UniProt P22607); experiment: Inhibition of wild-type human partial length FGFR3 (R442 to S771 residues) expressed in bacterial expression system at 1 uM by Kinomescan method; in short: as §3
[19] = target: RAC-alpha serine/threonine-protein kinase (Homo sapiens) (UniProt P31749); experiment: Inhibition of wild-type human partial length AKT1 expressed in bacterial expression system at 1 uM by Kinomescan method; in short: as §1
[20] = test system: Mus musculus; experiment: Antiinflammatory activity in LPS-induced C57BL/6 mouse model of acute lung injury assessed as appearance of normal pulmonary lobule structure at 5 to 10 mg/kg, iv pretreated for 15 mins followed by LPS stimulation and measured after 6 hrs by H and E staining-based microscopic analysis; format: functional, organism-based
In short: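 Male C57BL/6 mice (18−22 g; n=8 per group). Compound in 0.1% CMC-Na given by tail vein injection 15 min before intraperitoneal LPS (20 mg/kg); controls received saline. Mice were sacrificed 6 h after LPS, and serum and lung tissue were collected.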

[21] = test system: Epidermal growth factor receptor (Homo sapiens), P00533 [L858R]; experiment: Inhibition of human partial length EGFR L858R mutant (R669 to V1011 residues) expressed in bacterial expression system at 1 uM by Kinomescan method
In short: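 KINOMEscan competition binding panel (98 kinases) run by the provider, compound screened once at 1 μM. Read-out is percent of control: [(test signal − positive control signal)/(negative control signal − positive control signal)] × 100. DMSO negative control sets 100% Ctrl and a control compound sets 0% Ctrl; lower values mean stronger hits.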

Chain of Tyrosine-protein kinase ZAP-70 (Homo sapiens) (P43403 whole entry, the tested form may be a part): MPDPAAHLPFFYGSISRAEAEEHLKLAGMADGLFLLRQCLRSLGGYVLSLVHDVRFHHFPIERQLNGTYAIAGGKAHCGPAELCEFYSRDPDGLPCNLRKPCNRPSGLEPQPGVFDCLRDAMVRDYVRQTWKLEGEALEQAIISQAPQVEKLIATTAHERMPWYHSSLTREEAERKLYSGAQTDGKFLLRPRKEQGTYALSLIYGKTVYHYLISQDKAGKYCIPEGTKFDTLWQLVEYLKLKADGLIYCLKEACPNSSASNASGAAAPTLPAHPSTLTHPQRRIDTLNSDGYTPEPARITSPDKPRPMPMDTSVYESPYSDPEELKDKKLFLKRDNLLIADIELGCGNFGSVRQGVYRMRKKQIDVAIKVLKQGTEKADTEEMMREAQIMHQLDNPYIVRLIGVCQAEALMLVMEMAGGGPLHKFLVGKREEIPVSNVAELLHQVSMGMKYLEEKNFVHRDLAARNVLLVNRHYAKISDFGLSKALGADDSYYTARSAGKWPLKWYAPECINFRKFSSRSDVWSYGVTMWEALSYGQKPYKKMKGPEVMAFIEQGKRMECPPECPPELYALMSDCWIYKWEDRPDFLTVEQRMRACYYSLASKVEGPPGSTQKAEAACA
Chain of Tyrosine-protein kinase BTK (Homo sapiens) (Q06187 whole entry, the tested form may be a part): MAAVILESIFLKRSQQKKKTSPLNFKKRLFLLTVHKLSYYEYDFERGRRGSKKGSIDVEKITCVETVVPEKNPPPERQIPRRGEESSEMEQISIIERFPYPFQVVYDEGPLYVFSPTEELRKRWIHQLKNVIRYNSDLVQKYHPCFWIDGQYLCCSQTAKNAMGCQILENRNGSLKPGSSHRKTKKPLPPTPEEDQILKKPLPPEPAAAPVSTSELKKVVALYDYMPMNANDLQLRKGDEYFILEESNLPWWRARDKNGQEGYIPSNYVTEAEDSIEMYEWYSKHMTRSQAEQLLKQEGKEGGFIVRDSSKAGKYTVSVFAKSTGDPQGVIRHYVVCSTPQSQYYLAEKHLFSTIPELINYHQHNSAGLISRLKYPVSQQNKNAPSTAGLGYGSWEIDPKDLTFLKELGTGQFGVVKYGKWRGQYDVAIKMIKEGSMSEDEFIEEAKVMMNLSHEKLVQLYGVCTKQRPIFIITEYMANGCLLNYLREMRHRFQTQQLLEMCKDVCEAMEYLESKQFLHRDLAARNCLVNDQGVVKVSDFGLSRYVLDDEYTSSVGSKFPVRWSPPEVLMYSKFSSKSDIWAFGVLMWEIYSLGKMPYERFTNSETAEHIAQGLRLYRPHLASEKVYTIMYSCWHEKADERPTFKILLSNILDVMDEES
Chain of Phosphatidylinositol 4,5-bisphosphate 3-kinase catalytic subunit gamma isoform (Homo sapiens) (P48736 whole entry, looked up, the tested form may be a part, canonical isoform): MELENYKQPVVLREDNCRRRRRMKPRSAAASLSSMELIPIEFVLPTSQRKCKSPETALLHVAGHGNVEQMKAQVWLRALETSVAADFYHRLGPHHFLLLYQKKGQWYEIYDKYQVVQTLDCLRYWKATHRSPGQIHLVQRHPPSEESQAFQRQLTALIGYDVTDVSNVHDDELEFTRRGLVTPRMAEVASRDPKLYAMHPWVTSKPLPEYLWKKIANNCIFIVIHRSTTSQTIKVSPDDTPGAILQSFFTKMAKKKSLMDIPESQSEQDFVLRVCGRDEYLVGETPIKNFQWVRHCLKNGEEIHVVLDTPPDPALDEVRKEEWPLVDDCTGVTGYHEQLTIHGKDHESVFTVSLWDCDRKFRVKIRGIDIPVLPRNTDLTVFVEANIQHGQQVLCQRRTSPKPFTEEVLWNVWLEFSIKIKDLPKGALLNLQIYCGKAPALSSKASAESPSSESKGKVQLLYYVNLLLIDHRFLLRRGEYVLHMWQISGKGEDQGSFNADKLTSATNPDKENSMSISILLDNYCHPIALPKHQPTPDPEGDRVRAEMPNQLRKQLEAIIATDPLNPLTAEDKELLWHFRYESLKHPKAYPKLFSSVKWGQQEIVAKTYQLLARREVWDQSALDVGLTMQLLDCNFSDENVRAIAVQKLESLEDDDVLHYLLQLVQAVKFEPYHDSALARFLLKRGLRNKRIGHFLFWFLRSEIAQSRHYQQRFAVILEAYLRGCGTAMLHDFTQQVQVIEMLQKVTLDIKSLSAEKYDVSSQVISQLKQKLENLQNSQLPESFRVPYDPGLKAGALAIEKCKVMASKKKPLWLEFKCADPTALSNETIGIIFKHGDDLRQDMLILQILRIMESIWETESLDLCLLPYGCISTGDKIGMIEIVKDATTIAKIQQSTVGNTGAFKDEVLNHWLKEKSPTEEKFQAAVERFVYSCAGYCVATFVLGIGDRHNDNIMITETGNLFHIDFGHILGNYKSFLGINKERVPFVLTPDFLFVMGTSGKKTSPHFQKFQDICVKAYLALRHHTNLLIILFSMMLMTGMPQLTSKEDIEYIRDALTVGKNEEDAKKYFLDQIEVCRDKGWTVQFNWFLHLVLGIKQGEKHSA
Chain of Epidermal growth factor receptor (Homo sapiens), P00533 [L858R] (P00533 whole entry L858R, the tested form may be a part): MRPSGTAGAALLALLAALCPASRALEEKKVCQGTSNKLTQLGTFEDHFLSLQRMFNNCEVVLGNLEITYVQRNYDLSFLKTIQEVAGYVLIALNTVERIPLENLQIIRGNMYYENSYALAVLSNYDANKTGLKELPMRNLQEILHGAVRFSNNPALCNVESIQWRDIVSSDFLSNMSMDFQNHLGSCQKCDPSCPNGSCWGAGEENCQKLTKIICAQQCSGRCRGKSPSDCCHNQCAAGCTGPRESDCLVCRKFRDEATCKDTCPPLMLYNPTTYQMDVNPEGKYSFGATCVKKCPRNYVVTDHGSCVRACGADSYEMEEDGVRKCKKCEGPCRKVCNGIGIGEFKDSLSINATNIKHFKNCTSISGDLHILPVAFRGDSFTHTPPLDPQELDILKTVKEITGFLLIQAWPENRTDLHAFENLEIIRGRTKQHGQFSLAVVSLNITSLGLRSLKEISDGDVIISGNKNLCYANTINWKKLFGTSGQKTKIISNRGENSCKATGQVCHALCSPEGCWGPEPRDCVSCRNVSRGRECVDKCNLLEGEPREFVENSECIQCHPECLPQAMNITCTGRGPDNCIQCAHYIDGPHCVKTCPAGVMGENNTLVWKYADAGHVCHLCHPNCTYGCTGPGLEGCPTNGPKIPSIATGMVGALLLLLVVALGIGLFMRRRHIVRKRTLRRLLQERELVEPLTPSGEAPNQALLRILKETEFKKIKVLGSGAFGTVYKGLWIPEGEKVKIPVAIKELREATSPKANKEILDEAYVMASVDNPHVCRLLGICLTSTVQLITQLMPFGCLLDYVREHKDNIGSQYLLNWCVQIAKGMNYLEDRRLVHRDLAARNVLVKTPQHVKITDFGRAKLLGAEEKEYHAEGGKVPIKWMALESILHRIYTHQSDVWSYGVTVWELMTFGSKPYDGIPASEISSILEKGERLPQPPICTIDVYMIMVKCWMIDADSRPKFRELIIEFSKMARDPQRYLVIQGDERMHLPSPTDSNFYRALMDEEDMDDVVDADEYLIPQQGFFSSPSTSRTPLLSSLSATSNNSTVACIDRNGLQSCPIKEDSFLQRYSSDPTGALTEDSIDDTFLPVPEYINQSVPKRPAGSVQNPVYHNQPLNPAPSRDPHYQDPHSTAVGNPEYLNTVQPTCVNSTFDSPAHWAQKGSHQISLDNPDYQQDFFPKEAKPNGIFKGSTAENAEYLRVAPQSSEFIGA
Chain of High affinity nerve growth factor receptor (Homo sapiens) (P04629 33-796 limits assumed): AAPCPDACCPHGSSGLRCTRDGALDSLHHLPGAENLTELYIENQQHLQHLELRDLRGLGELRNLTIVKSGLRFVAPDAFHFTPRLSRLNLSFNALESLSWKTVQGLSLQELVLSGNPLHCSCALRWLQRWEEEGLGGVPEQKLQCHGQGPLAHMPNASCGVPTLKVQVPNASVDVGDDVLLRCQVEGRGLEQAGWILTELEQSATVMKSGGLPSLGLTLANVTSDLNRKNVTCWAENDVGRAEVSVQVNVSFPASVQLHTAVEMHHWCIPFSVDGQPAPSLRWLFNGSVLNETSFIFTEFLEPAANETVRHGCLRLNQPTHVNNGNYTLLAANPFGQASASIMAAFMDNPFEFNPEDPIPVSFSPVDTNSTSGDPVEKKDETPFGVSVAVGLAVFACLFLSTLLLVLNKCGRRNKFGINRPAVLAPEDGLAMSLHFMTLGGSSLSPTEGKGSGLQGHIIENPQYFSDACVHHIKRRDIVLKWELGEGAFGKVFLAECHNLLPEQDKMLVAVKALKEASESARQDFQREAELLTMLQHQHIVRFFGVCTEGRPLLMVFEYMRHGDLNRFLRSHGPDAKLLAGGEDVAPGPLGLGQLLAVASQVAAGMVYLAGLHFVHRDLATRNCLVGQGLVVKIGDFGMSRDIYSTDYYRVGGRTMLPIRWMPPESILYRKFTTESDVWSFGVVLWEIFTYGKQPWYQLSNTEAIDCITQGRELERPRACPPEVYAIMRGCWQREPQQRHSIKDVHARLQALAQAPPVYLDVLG
Chain of Protein kinase C epsilon type (Homo sapiens) (Q02156 whole entry, the tested form may be a part): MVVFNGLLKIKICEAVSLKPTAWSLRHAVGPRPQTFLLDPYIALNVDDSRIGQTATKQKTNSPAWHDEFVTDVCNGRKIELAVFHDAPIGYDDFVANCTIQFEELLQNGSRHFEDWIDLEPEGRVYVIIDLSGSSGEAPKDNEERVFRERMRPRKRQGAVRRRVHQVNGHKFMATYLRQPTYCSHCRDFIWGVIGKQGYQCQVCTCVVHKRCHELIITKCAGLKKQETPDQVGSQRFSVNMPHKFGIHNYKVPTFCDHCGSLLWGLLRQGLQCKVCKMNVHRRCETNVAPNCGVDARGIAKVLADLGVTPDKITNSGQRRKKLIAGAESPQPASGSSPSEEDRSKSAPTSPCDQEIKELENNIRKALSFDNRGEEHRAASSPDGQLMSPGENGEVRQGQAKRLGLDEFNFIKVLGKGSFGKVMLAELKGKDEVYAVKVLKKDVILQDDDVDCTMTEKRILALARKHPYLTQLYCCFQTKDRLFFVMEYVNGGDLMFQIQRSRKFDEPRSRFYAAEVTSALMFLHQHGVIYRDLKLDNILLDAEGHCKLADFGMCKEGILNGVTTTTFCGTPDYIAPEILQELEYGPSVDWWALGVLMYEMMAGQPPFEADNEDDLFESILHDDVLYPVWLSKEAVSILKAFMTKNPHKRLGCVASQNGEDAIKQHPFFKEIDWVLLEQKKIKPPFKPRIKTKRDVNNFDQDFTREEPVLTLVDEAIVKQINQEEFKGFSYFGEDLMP

Compound: O=C(Nc1ccc2[nH]nc(-c3ccc4[nH]ccc4c3)c2c1)c1c(Cl)cccc1Cl
- inhibition [1]: inactive
- inhibition [2]: inactive
- inhibition [3]: inactive
- inhibition [4]: Active
- inhibition [5]: inactive
- inhibition [6]: inactive
- inhibition [7]: inactive
- inhibition [8]: inactive
- inhibition [9]: inactive
- inhibition [10]: inactive
- inhibition [11]: inactive
- inhibition [12]: inactive
- inhibition [13]: Active
- inhibition [14]: inactive
- inhibition [15]: inactive
- inhibition [16]: inactive
- inhibition [17]: inactive
- inhibition [18]: inactive
- inhibition [19]: inactive
- Activity [20]: Active
- inhibition [21]: inactive
